# In ChEMBL document CHEMBL2203116, “Synthesis and evaluation of novel carbon-11 labeled oxopurine analogues for positron emission tomography imaging of translocator protein (18 kDa) in peripheral organs” (J Med Chem, 2011):
# How the values were obtained:
# Type in all cases: ADME, organism-based
# Lung [1] = test: Drug uptake in Sprague-Dawley rat lung at 0.15 nmol, iv pretreated with unlabeled (R)-PK11195 by PET scanning; conditions: in vivo
# Summary of the method: (§1)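 Male Sprague-Dawley rats (6–8 weeks old), isoflurane-anesthetized, prone. ROIs on lung, heart, kidney, liver, small intestine and cardiac blood pool. Uptake decay-corrected to injection time and expressed as SUV (body-weight normalized). n = 4, mean ± SD.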
# Kidney [2] = test: Drug uptake in Sprague-Dawley rat kidney at 0.15 nmol, iv pretreated with unlabeled (R)-PK11195 by PET scanning; conditions: in vivo; summary of the method: as §1
# Heart [3] = test: Drug uptake in Sprague-Dawley rat heart at 0.15 nmol, iv pretreated with unlabeled AC-5216 by PET scanning; conditions: in vivo
# Summary of the method: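 Isoflurane-anesthetized Sprague-Dawley rats underwent 30-min PET after iv [11C]radioligand, with unlabeled blocker given iv 1 min before tracer. Blockers were (R)-PK11195 at 3.0 mg/kg or AC-5216 at 1.0 mg/kg in 300 μL saline with 10% ethanol and 5% polysorbate 80. Regional uptake was decay-corrected SUV (n = 4).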
# Kidney [4] = test: Drug uptake in Sprague-Dawley rat kidney at 0.15 nmol, iv pretreated with unlabeled AC-5216 by PET scanning; conditions: in vivo; summary of the method: as §1
# [5] = Metabolic stability in Sprague-Dawley rat lung assessed as unchanged compound at 0.32 nmol, iv after 30 mins by analytical radio- HPLC; conditions: read-out: Stability
# Heart [6] = test: Biodistribution in LPS-treated Sprague-Dawley rat heart at 0.19 nmol, iv by gamma counting; conditions: in vivo
# Summary of the method: (§2)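 Male Sprague-Dawley rats were given intratracheal LPS (E. coli O127:B8, 5.0 mg/kg in 50 μL saline) or 50 μL saline vehicle 24 h before tracer. [11C]Radioligand (16 MBq/200 μL, 0.19 nmol) in saline was injected via the tail vein. Rats were killed at 30 min (n = 4 per group). Tissues were weighed and gamma-counted, expressed as decay-corrected %ID/g.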
# Spleen = test: Biodistribution in LPS-treated Sprague-Dawley rat spleen at 0.19 nmol, iv by gamma counting; conditions: in vivo; summary of the method: as §2
# Liver [7] = test: Biodistribution in Sprague-Dawley rat liver at 0.19 nmol, iv by gamma counting; conditions: in vivo; summary of the method: as §2
# Pancreas = test: Biodistribution in Sprague-Dawley rat pancreas at 0.19 nmol, iv by gamma counting; conditions: in vivo; summary of the method: as §2
# Blood [8] = test: Drug uptake in Sprague-Dawley rat cardiac blood pool at 0.15 nmol, iv after 27.5 mins by PET scanning; conditions: in vivo
# Summary of the method: (§3)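 Isoflurane-anesthetized male Sprague-Dawley rats lay prone and received an iv bolus of [11C]radioligand in 200 μL. 3D list-mode emission scans ran 30 min from injection. Regions of interest were drawn on the organs and cardiac blood pool. Uptake was decay-corrected to injection time and expressed as SUV (normalized to injected radioactivity and body weight). Values are mean of n = 4.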
# Heart [9] = test: Drug uptake in Sprague-Dawley rat heart at 0.15 nmol, iv up to 30 mins by PET scanning; conditions: in vivo, 0.5 h; summary of the method: as §3
# Liver [10] = test: Drug uptake in Sprague-Dawley rat liver at 0.15 nmol, iv up to 30 mins by PET scanning; conditions: in vivo, 0.5 h; summary of the method: as §1
# Blood [11] = test: Drug uptake in Sprague-Dawley rat cardiac blood pool at 0.15 nmol, iv up to 30 mins by PET scanning; conditions: in vivo, 0.5 h; summary of the method: as §3
# Lung [12] = test: Drug uptake in Sprague-Dawley rat lung at 0.15 nmol, iv after 2 mins by PET scanning; conditions: in vivo; summary of the method: as §1
# Heart [13] = test: Drug uptake in Sprague-Dawley rat heart at 0.15 nmol, iv after 2 mins by PET scanning; conditions: in vivo; summary of the method: as §3
# Liver [14] = test: Drug uptake in Sprague-Dawley rat liver at 0.15 nmol, iv after 2 mins by PET scanning; conditions: in vivo; summary of the method: as §1
smiles,measurement,setting,value
CCN(Cc1ccncc1)C(=O)Cn1c(=O)n([11CH3])c2cnc(-c3ccccc3)nc21,Drug uptake,Lung [1],Not Active
same,Drug uptake,Kidney [2],Not Active
same,Drug uptake,Heart [3],Not Active
same,Drug uptake,Kidney [4],Not Active
same,remaining at 0.5 h,[5],92.1%
same,Drug uptake,Heart [6],2.17 % ID/g
same,Drug uptake,Spleen,1.88 % ID/g
same,Drug uptake,Liver [7],0.53 % ID/g
same,Drug uptake,Pancreas,0.38 % ID/g
same,SUV,Blood [8],0.4
same,Drug uptake,Heart [9],Active
same,Drug uptake,Liver [10],Active
same,Drug uptake,Blood [11],Active
same,SUV,Lung [12],3.4
same,SUV,Heart [13],4.6
same,SUV,Liver [14],1.6
